The record followed here is ChEMBL document CHEMBL1926502, “The discovery of UK-369003, a novel PDE5 inhibitor with the potential for oral bioavailability and dose-proportional pharmacokinetics” (Bioorg Med Chem, 2012).

Converted amounts (≈) assume the structure as drawn.

In general, IC50 refers to the midpoint of a concentration-inhibition curve. One may read the clearance as the volume of plasma or blood freed of the substance per unit of time. In general, bioavailability refers to dose-corrected exposure relative to a reference, in per cent. Read a high bioavailability as good availability. What is called Papp A→B is the apparent permeability from the apical to the basolateral side of a cell layer. Usually logD stands for lipophilicity at a set pH, counting ionised and neutral species. As usually defined, the solubility is how much of the substance goes into solution per volume. Read a low solubility as little dissolved substance. The term AUC denotes the area under the concentration-time curve, a measure of exposure. High values mean more exposure, low ones less exposure. For orientation: Cmax means the peak of the concentration-time curve. The term Tmax denotes the time at which the peak concentration occurs.

For data set [1], the species on record is Homo sapiens. As to the kind of experiment: Selectivity ratio of IC50 for PDE6 to IC50 for human PDE5. The procedure, abridged: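 PDE5 was prepared from human corpus cavernosum and cone PDE6 from dog retina (anion-exchange fraction). IC50s came from concentration–response curves in a scintillation proximity assay with [3H]/unlabelled cGMP (1:3) at about 1/3 Km, so IC50 = Ki. Buffer was 20 mM Tris-HCl pH 7.4, 5 mM MgCl2, 1 mg/mL BSA; 30–60 min at 30 °C, <30% turnover. Ratio = PDE6 IC50/PDE5 IC50.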

The target of data set [2] is cGMP-specific 3',5'-cyclic phosphodiesterase (Homo sapiens, UniProt O76074). As to the kind of experiment: Inhibition of human PDE5 isolated from corpus cavernosum after 30 to 60 mins by scintillation counting method.
Data set [3] is described as follows: Volume of distribution in dog at 0.5 mg/kg, iv and 1 mg/kg, po. Type of data set: ADME, organism-based, Canis lupus familiaris. The conditions noted are these: in vivo.
For a further data set, the system named is Caco-2. Briefly: Efflux ratio of apparent permeability from apical to basolateral to basolateral to apical side of human Caco2 cells. The format is ADME, cell-based. The procedure, abridged: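 Caco-2 cell monolayers; flux measured in both directions, and the efflux ratio is taken as apical→basolateral flux divided by basolateral→apical flux.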
A general note: Passage across Caco-2 layers is used to estimate intestinal permeability.

Data set [4] can be described thus: Clearance in dog at 0.5 mg/kg, iv. Type of data set: ADME, organism-based, Canis lupus familiaris. Also noted: dose 0.5 mg/kg, route intravenous. To be noted: in vivo.
A short description of data set [5]: Oral bioavailability in dog at 1 mg/kg. Type of data set: ADME, organism-based, Canis lupus familiaris. To be noted: in vivo.
Data set [6] in a line: Apparent permeability from apical to basolateral side of human Caco2 cells at 25 uM. The format is ADME, cell-based. To be noted: Caco-2.
Data set [7] is described as follows: Elimination half life in dog at 0.5 mg/kg, iv and 1 mg/kg, po. Type of data set: ADME, organism-based, Canis lupus familiaris. The conditions noted are these: in vivo, read-out: beta t1/2 (converted).
The nature of data set [8]: Half life in human liver microsomes. Type of data set: ADME, Microsome.
A short description of data set [9]: Lipophilicity, log D of the compound at pH 7.4. To be noted: buffer. Type of data set: physicochemical.
Data set [10] is described as follows: Elimination half life in human at 0.43 mg/kg, iv. The format is ADME, organism-based. On the set-up: dose 0.43 mg/kg, route intravenous. The conditions noted are these: in vivo, read-out: beta t1/2 (converted).
Data set [11] is described as follows: Aqueous solubility of the compound in 0.2 M lactate buffer at pH 4.3. Type of data set: physicochemical.
Data set [12] is described as follows: Aqueous solubility of the compound at pH 6.7. The format is physicochemical. To be noted: buffer.
Data set [13] in a line: Clearance in rat at 1 mg/kg, iv. To be noted: in vivo. On the set-up: dose 1 mg/kg, route intravenous. Type of data set: ADME, organism-based.
Data set [14] can be described thus: Elimination half life in rat at 1 mg/kg, iv and 2 mg/kg, po. To be noted: in vivo, read-out: beta t1/2 (converted). Type of data set: ADME, organism-based.
A short description of data set [15]: Volume of distribution in human at 0.43 mg/kg, iv. The format is ADME, organism-based. On the set-up: dose 0.43 mg/kg, route intravenous. The conditions noted are these: in vivo.
Data set [16] concerns Homo sapiens. As to the kind of experiment: AUC in human at 1.43 mg/kg, po. Type of data set: ADME, organism-based, Plasma. Also noted: dose 1.43 mg/kg, route oral. To be noted: in vivo. The procedure, abridged: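 Human pharmacokinetic study. The oral arm was given at 1.43 mg/kg, and a separate intravenous arm at 0.43 mg/kg. AUC (ng h/ml) was derived from the oral dosing, alongside Cmax, Tmax and oral bioavailability.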

Data set [17] in a line: Volume of distribution in rat at 1 mg/kg, iv and 2 mg/kg, po. The format is ADME, organism-based. The conditions noted are these: in vivo.
A short description of data set [18]: Cmax in human at 1.43 mg/kg, po. Type of data set: ADME, organism-based. On the set-up: dose 1.43 mg/kg, route oral. To be noted: in vivo.
Data set [19] in a line: Tmax in human at 1.43 mg/kg, po. Type of data set: ADME, organism-based. Also noted: dose 1.43 mg/kg, route oral. The conditions noted are these: in vivo.
Data set [20] is described as follows: Oral bioavailability in rat at 2 mg/kg. Type of data set: ADME, organism-based. The conditions noted are these: in vivo.
In data set [21] the test system is Homo sapiens. As to the kind of experiment: Oral bioavailability in human at 1.43 mg/kg. The conditions noted are these: in vivo. Type of data set: ADME, organism-based.

In the case of `CCc1c2nc(-c3cc(S(=O)(=O)N4CCN(CC)CC4)cnc3OCC3CC3)[nH]c(=O)c2nn1CCN1CCOCC1`, in the data set listed under Homo sapiens [1], the Ratio IC50 was 153. This compound also came in with an IC50 in data set [2] of 0.26 nM.
In the case of `CCc1c2nc(-c3cc(S(=O)(=O)N4CCN(CC)CC4)cnc3OCCOC)[nH]c(=O)c2nn1C1CCC1`, the Ratio IC50 in the data set listed under Homo sapiens [1] was 219. The IC50 in data set [2] is 1.76 nM.
For `CCOc1ncc(S(=O)(=O)N2CCN(CC)CC2)cc1-c1nc2c3n(nc2c(=O)[nH]1)CCCC3C` (single isomer, unassigned; (-)) [listing 1 of 2 here], in the data set listed under Homo sapiens [1], the Ratio IC50 is 55.
Regarding `CCOc1ncc(S(=O)(=O)N2CCN(CC)CC2)cc1-c1nc2c(CC)n(C3CNC3)nc2c(=O)[nH]1`, the Ratio IC50 in the data set filed under Homo sapiens [1] stood at 28. This compound returned an IC50 in data set [2] of 15.8 nM.
Regarding `CCCn1nc2c(=O)[nH]c(-c3cc(S(=O)(=O)N4CCN(C)CC4)cnc3OCCOC)nc2c1CC`, the Ratio IC50 in the data set filed under Homo sapiens [1] was 165. In data set [2], this compound returned an IC50 of 4.35 nM.
For `CCN1CCN(S(=O)(=O)c2cnc(OCCOC)c(-c3nc4c5n(nc4c(=O)[nH]3)CCCC5C)c2)CC1` (single isomer, unassigned; (-)), in data set [3], the Vd was found to be 2.6 L/kg. Besides, the Ratio in the data set on Caco-2 amounted to 1.5. For the same compound, the clearance in data set [4] was determined as 20 mL/min/kg. Moreover, half-maximal inhibition in data set [2] (IC50) was put at 1.96 nM. In data set [5], this compound gave a bioavailability of 18%. In addition, in [6], the Papp A→B at 25 µM came to 24 ×10⁻⁶ cm/s. The half-life is 1.5 h in data set [7] and 0.187 h in data set [8]. Moreover, the logD in data set [9] was found to be 1.6.
Compound `CCOc1ncc(S(=O)(=O)N2CCN(CC)CC2)cc1-c1nc2c3n(nc2c(=O)[nH]1)CCCC3C` (single isomer, unassigned; (-)) [listing 2 of 2 here] returned an IC50 in [2] of 3.7 nM.
Take `CCOc1ncc(S(=O)(=O)N2CCN(CC)CC2)cc1-c1nc2c3n(nc2c(=O)[nH]1)CCCC3C` (single isomer, unassigned; (+)) [listing 1 of 2 here]: the Ratio IC50 in the data set listed under Homo sapiens [1] was 125.
As to `CCc1c2nc(-c3cc(S(=O)(=O)N4CCN(CC)CC4)cnc3OCC(C)C)[nH]c(=O)c2nn1CCOC`, the Ratio IC50 in the data set filed under Homo sapiens [1] was determined as 204. The Ratio in the data set with Caco-2 stood at 1.1. The IC50 in data set [2] worked out at 0.69 nM. The Papp A→B at 25 µM in data set [6] amounted to 40 ×10⁻⁶ cm/s. For the same compound, the half-life in [8] came out at 0.117 h. The same compound displayed a pH-dependent lipophilicity (logD) in [9] of 2.9.
In turn, `CCOc1ncc(S(=O)(=O)N2CCN(CC)CC2)cc1-c1nc2c3n(nc2c(=O)[nH]1)CCCC3C` (single isomer, unassigned; (+)) [listing 2 of 2 here] gave an IC50 in data set [2] of 3.35 nM.
For `CCN1CCN(S(=O)(=O)c2cnc(OCCOC)c(-c3nc4c5n(nc4c(=O)[nH]3)CCCC5C)c2)CC1` (single isomer, unassigned; (+)), in the data set listed under Homo sapiens [1], the Ratio IC50 was found to be 149.
Turning to `CCc1c2nc(-c3cc(S(=O)(=O)N4CCN(CC)CC4)cnc3OCCOC)[nH]c(=O)c2nn1C1CCOCC1`, in the data set filed under Homo sapiens [1], the Ratio IC50 came out at 241. The same compound gave a half-maximal inhibitory concentration (IC50) in data set [2] of 1.66 nM.
Regarding `CCOc1ncc(S(=O)(=O)N2CCN(CC)CC2)cc1-c1nc2c(CC)n(CCOC)nc2c(=O)[nH]1`, the half-life in [10] was 2.6 h; in data set [14] it was 0.95 h; in [7] it was 2.1 h; in data set [8], 0.467 h. Further, the figures for the Vd in data set [3], in data set [15] and in data set [17] were 2.8 L/kg, 2.8 L/kg and 2.2 L/kg, respectively. For the same compound, the values for the solubility in [11] and in data set [12] were greater than 14 mg/mL and 100 mg/mL (≈ 192 mM), respectively. The clearance is 16 mL/min/kg in [4] and 26.6 mL/min/kg in data set [13]. This compound yielded an IC50 in data set [2] of 1.23 nM. In addition, the bioavailability in data set [5] turned out to be 55%; in [20], 61%. In addition, the AUC in the data set on Homo sapiens [16] is 95.2 ng·h/mL. Besides, the Papp A→B at 25 µM in data set [6] was 16 ×10⁻⁶ cm/s. In [18], this compound registered a Cmax of 205 ng/mL. Further, in data set [19], the Tmax stood at 1 h. The compound also registered a F with Homo sapiens [21] of 34%. This compound registered a log distribution coefficient (logD) in [9] of 2.1.
As to `CCCCOc1ncc(S(=O)(=O)N2CCN(CC)CC2)cc1-c1nc2c(CC)n(C3CN(C)C3)nc2c(=O)[nH]1`, the Ratio IC50 in the data set listed under Homo sapiens [1] came to 209. The Ratio with Caco-2 is recorded as 4. Besides, inhibition in [2] was half-maximal at 0.78 nM (IC50). In addition, in [6], the Papp A→B at 25 µM turned out to be 6 ×10⁻⁶ cm/s. This compound registered a half-life in data set [8] of 1.23 h. Moreover, the logD in data set [9] worked out at 2.8.
Turning to `CCCOc1ncc(S(=O)(=O)N2CCN(CC)CC2)cc1-c1nc2c3n(nc2c(=O)[nH]1)CCCC3`, in the data set listed under Homo sapiens [1], the Ratio IC50 was 55. Besides, in [2], the IC50 amounted to 2.47 nM.
For `CCc1c2nc(-c3cc(S(=O)(=O)N4CCN(CC)CC4)cnc3OCCOC)[nH]c(=O)c2nn1CC1CC1`, in that order: 189 and 1.01 nM.
As to `CCc1c2nc(-c3cc(S(=O)(=O)N4CCN(CC)CC4)cnc3OCCOC)[nH]c(=O)c2nn1CCOC`, the Ratio IC50 in the data set listed under Homo sapiens [1] was 306. Also, the Ratio in the data set with Caco-2 was 4.2. In data set [2], this compound registered an IC50 of 1.53 nM. Moreover, the Papp A→B at 25 µM in data set [6] was determined as 9 ×10⁻⁶ cm/s. Also, the half-life in data set [8] was found to be 1.17 h. In data set [9], this compound came in with a pH-dependent lipophilicity (logD) of 1.4.
